Measurements taken from ChEMBL document CHEMBL6115053, “Optimization and Characterization of N-Acetamide Indoles as Antimalarials That Target PfATP4” (J Med Chem, 2025).
Values after ≈ are worked out from the molar mass of the structure shown. Active and inactive are the calls of the source. No cut-off for these calls is given here.

Legend:
HepG2 = assay: Cytotoxicity against human HepG2 cells assessed as inhibition of cell growth incubated for 48 hrs by celltiterglo assay; type: toxicity, cell-based; settings: hepg2, 48 h
Plasmodium falciparum [1] = assay: Antiplasmodial activity against asexual Plasmodium falciparum 3D7 infected in human […] cells assessed as reduction in parasite growth measured for 72 hrs by LDH assay; type: functional, organism-based; settings: 3D7, 72 h
[2] = Aqueous solubility in PBS buffer at pH 7.4; type: physicochemical
[3] = Metabolic stability in human liver microsome assessed as intrinsic clearance; type: ADME; settings: microsomes
[4] = Lipophilicity, logD of compound at pH 7.4 by shake-flask method; type: physicochemical; settings: buffer
[5] = Metabolic stability in rat hepatocyte […] assessed as intrinsic clearance measured per 10^6 cells; type: ADME, cell-based; settings: hepatocytes
[6] = Metabolic stability in mouse liver microsome assessed as intrinsic clearance; type: ADME; settings: microsomes
Plasmodium falciparum [7] = assay: Antimalarial activity against synchronized-ring stage Plasmodium falciparum 3D7 assessed as reduction in parasitemia at 10 times EC50 measured at 72 hrs post-treatment by LDH assay; type: functional, organism-based
How it was run: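 Parasite reduction ratio assay in P. falciparum 3D7 with an LDH read-out. Means and SDs were taken from three replicate experiments.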

Plasmodium falciparum [8] = assay: Antiplasmodial activity against Plasmodium falciparum 3D7 infected in RBC assessed as reduction in parasite growth measured for 8 hrs by Giemsa-staining based microscopic analysis; type: functional, organism-based
How it was run: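 Giemsa-stained thin smears were read at 8 h and the percentages of extracellular and intracellular parasites counted, compared with untreated parasites at 0 h.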

Row | SMILES | CC50 (HepG2) | EC50 (Plasmodium falciparum [1]) | further results
1 | Cc1cc2ccc(-c3cnn(C)c3)cc2n1CC(=O)Nc1ccccc1Cl | > 40 µM | – | –
2 | Cc1nnc(-c2ccc3ccn(CC(=O)Nc4ccccc4C)c3c2)o1 | – | 1.18 µM | –
3 | Cc1nnc(-c2ccc3ccn(CC(=O)Nc4ccncc4)c3c2)o1 | > 40 µM | 4.68 µM | –
4 | Cc1ccc(NC(=O)Cn2ccc3ccc(-c4nnc(C)o4)cc32)cc1 | > 40 µM | 5.35 µM | –
5 | Cc1nnc(-c2ccc3ccn(CC(=O)N(C)c4ccccc4)c3c2)o1 | – | > 10 µM | –
6 | CC(C)c1nnc(-c2ccc3ccn(CC(=O)Nc4ccccc4Cl)c3c2)o1 | – | > 10 µM | –
7 | Cc1nnc(-c2ccc3ccn(CC(=O)Nc4ccccc4F)c3c2)o1 | > 40 µM | 2.1 µM | –
8 | COc1cc(NC(=O)Cn2ccc3ccc(-c4nnc(C)o4)cc32)cc(OC)c1 | > 40 µM | 1.18 µM | –
9 | CCn1cc(-c2ccc3ccn(CC(=O)Nc4ccccc4Cl)c3c2)cn1 | > 40 µM | > 10 µM | –
10 | COc1cc(NC(=O)Cn2cc(Cl)c3ccc(-c4cnn(C)c4)cc32)cc(OC)c1OC | > 40 µM | 0.049 µM | solubility kinetic [2]: 2.5 µM (≈ 1.14 µg/mL); intrinsic clearance (CLint) [3]: 15 µL/min/mg; logD [4]: 4.2; intrinsic clearance (CLint) [5]: < 1 uL/min/10^6 cells; intrinsic clearance (CLint) [6]: 53 µL/min/mg
11 | O=C(Cn1ccc2ccc(-c3cnn(C(F)F)c3)cc21)Nc1ccccc1Cl | > 40 µM | 1.5 µM | –
12 | CCc1nc(N)nc(N)c1-c1ccc(Cl)cc1 | – | – | Activity (Plasmodium falciparum [7]): Active
13 | COc1ccc(NC(=O)Cn2ccc3ccc(-c4nnc(C)o4)cc32)cc1 | > 40 µM | 7.8 µM | –
14 | Cc1nnc(-c2ccc3ccn(CC(=O)Nc4ccc(C#N)cc4)c3c2)o1 | – | > 10 µM | –
15 | Cc1cccc(-c2ccc3ccn(CC(=O)Nc4ccccc4Cl)c3c2)c1 | > 40 µM | 1.11 µM | –
16 | Cc1nnc(-c2ccc3ccn(CC(=O)Nc4c(F)cccc4F)c3c2)o1 | > 40 µM | 1.65 µM | –
17 | O=C(Cn1ccc2ccc(-c3cnn(-c4ccccc4)c3)cc21)Nc1ccccc1Cl | – | > 10 µM | –
18 | CCN(CC)CCCC(C)Nc1ccnc2cc(Cl)ccc12 (centres undefined) | – | – | Activity (Plasmodium falciparum [7]): Active; Activity (Plasmodium falciparum [8]): Active
19 | Cc1nnc(-c2ccc3ccn(CC(=O)Nc4cccc(Cl)c4)c3c2)o1 | > 40 µM | 0.898 µM | –
20 | CC(C)n1cc(-c2ccc3ccn(CC(=O)Nc4ccccc4Cl)c3c2)cn1 | – | > 10 µM | –
21 | Cc1nnc(-c2ccc3ccn(CC(=O)Nc4cccc(C(F)(F)F)c4)c3c2)o1 | > 40 µM | 0.615 µM | –
22 | Cc1nnc(-c2ccc3ccn(CC(=O)Nc4cccc(F)c4)c3c2)o1 | > 40 µM | 1.45 µM | –
23 | Cc1cc(-c2ccc3ccn(CC(=O)Nc4ccccc4Cl)c3c2)ccn1 | – | 2.83 µM | –
24 | Cc1ncc(-c2ccc3ccn(CC(=O)Nc4ccccc4Cl)c3c2)s1 | > 40 µM | 1.9 µM | –
25 | Cc1nnc(-c2ccc3ccn(CC(=O)Nc4ccccc4C(F)(F)F)c3c2)o1 | > 40 µM | 3.1 µM | –

Row | SMILES | CC50 (HepG2) | EC50 (Plasmodium falciparum [1]) | further results
26 | O=C(Cn1ccc2ccc(-c3nnco3)cc21)Nc1ccccc1Cl | – | > 10 µM | –
27 | Cn1cc(-c2ccc3ncn(CC(=O)Nc4ccccc4Cl)c3c2)cn1 | – | > 10 µM | –
28 | Cc1cc(-c2ccc3ccn(CC(=O)Nc4ccccc4Cl)c3c2)cnn1 | – | 3.65 µM | –
29 | Cc1nnc(-c2ccc3ccn(CC(=O)Nc4ccccn4)c3c2)o1 | > 40 µM | 4.78 µM | –
30 | Cc1nnc(-c2ccc3ccn(CC(=O)Nc4ccc(C(F)(F)F)cc4)c3c2)o1 | > 40 µM | 2.1 µM | –
31 | Cc1nnc(-c2ccc3ccn(CC(=O)Nc4cc(F)cc(F)c4)c3c2)o1 | > 40 µM | 1.18 µM | –
32 | Cn1cc(-c2ccc3ccn(CC(=O)Nc4ccccc4Cl)c3n2)cn1 | > 40 µM | 1.53 µM | solubility kinetic [2]: 2.5 µM (≈ 0.915 µg/mL); intrinsic clearance (CLint) [3]: 458 µL/min/mg; logD [4]: 3.3; intrinsic clearance (CLint) [5]: 92 uL/min/10^6 cells
33 | Cc1noc(-c2ccc3ccn(CC(=O)Nc4ccccc4Cl)c3c2)n1 | – | > 10 µM | –
34 | Cc1n[nH]c(C)c1-c1ccc2ccn(CC(=O)Nc3ccccc3Cl)c2c1 | > 40 µM | 3.6 µM | –
35 | Cc1nn(C)cc1-c1ccc2ccn(CC(=O)Nc3ccccc3Cl)c2c1 | > 40 µM | 0.23 µM | –
36 | COc1cc(NC(=O)Cn2cc(Cl)c3ccc(-c4cn(C)nc4C)cc32)cc(OC)c1OC | – | 0.022 µM | –
37 | COc1ccccc1NC(=O)Cn1ccc2ccc(-c3nnc(C)o3)cc21 | – | > 10 µM | –
38 | Cc1nnc(-c2ccc3ccn(CC(=O)Nc4cccc(C#N)c4)c3c2)o1 | > 40 µM | 0.99 µM | –
39 | Cn1cc(-c2ccc3c(Br)cn(CC(=O)Nc4ccccc4Cl)c3c2)cn1 | > 40 µM | 0.165 µM | –
40 | Cc1ccc(-c2ccc3ccn(CC(=O)Nc4ccccc4Cl)c3c2)s1 | – | > 10 µM | –
41 | Cc1nnc(-c2ccc3ccn(CC(=O)Nc4cccc(F)c4Cl)c3c2)o1 | > 40 µM | 1.33 µM | –
42 | COc1cc(NC(=O)Cn2ccc3ccc(-c4cnn(C)c4)cc32)cc(OC)c1OC | > 40 µM | 0.385 µM | solubility kinetic [2]: 4.6 µM (≈ 1.93 µg/mL); intrinsic clearance (CLint) [3]: 95 µL/min/mg; logD [4]: 3.5; intrinsic clearance (CLint) [5]: 4.6 uL/min/10^6 cells
43 | Cc1nnc(-c2ccc3ccn(CC(=O)Nc4ccncc4Cl)c3c2)o1 | > 40 µM | 7.13 µM | –
44 | Cn1cc(-c2cnc3ccn(CC(=O)Nc4ccccc4Cl)c3c2)cn1 | – | > 10 µM | –
45 | Cc1c(-c2ccc3ccn(CC(=O)Nc4ccccc4Cl)c3c2)cnn1C | > 40 µM | 0.248 µM | –
46 | Cn1cc(-c2cc3c(ccn3CC(=O)Nc3ccccc3Cl)cn2)cn1 | > 40 µM | 8.45 µM | –
47 | Cc1nn(C)c(C)c1-c1ccc2ccn(CC(=O)Nc3ccccc3Cl)c2c1 | > 40 µM | 0.31 µM | –
48 | COc1cc(NC(=O)Cn2cc(Cl)c3cc(F)c(-c4cn(C)nc4C)cc32)cc(OC)c1OC | > 40 µM | 0.108 µM | solubility kinetic [2]: 2.5 µM (≈ 1.22 µg/mL); intrinsic clearance (CLint) [3]: 64 µL/min/mg; logD [4]: 4.8; intrinsic clearance (CLint) [5]: 5.7 uL/min/10^6 cells; intrinsic clearance (CLint) [6]: 73 µL/min/mg
49 | Cc1cn(CC(=O)Nc2ccccc2Cl)c2cc(-c3cnn(C)c3)ccc12 | > 40 µM | 0.868 µM | –
50 | O=C(Cn1ccc2ccc(-c3cnn(CC(F)(F)F)c3)cc21)Nc1ccccc1Cl | – | > 10 µM | –

Row | SMILES | CC50 (HepG2) | EC50 (Plasmodium falciparum [1]) | further results
51 | Cc1nnc(-c2ccc3ccn(CC(=O)Nc4cc(F)ccc4Cl)c3c2)o1 | > 40 µM | 0.683 µM | –
52 | Cc1cccc(NC(=O)Cn2ccc3ccc(-c4nnc(C)o4)cc32)c1 | > 40 µM | 2.8 µM | –
53 | Cc1nnc(-c2ccc3ccn(CC(=O)Nc4ccc(Cl)cc4)c3c2)o1 | > 40 µM | 4.47 µM | –
54 | Cc1nnc(-c2ccc3ccn(CC(=O)Nc4cc(F)ccc4F)c3c2)o1 | > 40 µM | 1.25 µM | –
55 | Cc1nnc(-c2ccc3ccn(CC(=O)Nc4cccc(Cl)c4Cl)c3c2)o1 | > 40 µM | 1.33 µM | –
56 | Cc1ccc(-c2ccc3ccn(CC(=O)Nc4ccccc4Cl)c3c2)cn1 | – | > 10 µM | –
57 | Cc1nnc(-c2ccc3ccn(CC(=O)Nc4cc(Cl)cc(Cl)c4)c3c2)o1 | > 40 µM | 3.88 µM | –
58 | COc1ccc(NC(=O)Cn2ccc3ccc(-c4nnc(C)o4)cc32)cc1OC | > 40 µM | 1.55 µM | –
59 | Cn1cc(-c2ccc3c(F)cn(CC(=O)Nc4ccccc4Cl)c3c2)cn1 | > 40 µM | 0.33 µM | –
60 | Cc1nnc(-c2ccc3ccn(CC(=O)Nc4ccccc4C#N)c3c2)o1 | > 40 µM | 3.48 µM | –
61 | Cc1ccc(-c2ccc3ccn(CC(=O)Nc4ccccc4Cl)c3c2)cc1 | – | > 10 µM | –
62 | Cn1cc(-c2ccc3c(Cl)cn(CC(=O)Nc4ccccc4Cl)c3c2)cn1 | > 40 µM | 0.138 µM | solubility kinetic [2]: < 2.5 µM; intrinsic clearance (CLint) [3]: 65 µL/min/mg; logD [4]: 4.6; intrinsic clearance (CLint) [5]: 29 uL/min/10^6 cells; intrinsic clearance (CLint) [6]: 177 µL/min/mg
63 | Cc1nnc(-c2ccc3ccn(CC(=O)Nc4cccnc4)c3c2)o1 | > 40 µM | 4.25 µM | –
64 | Cc1nnc(-c2ccc3ccn(CC(=O)Nc4cccnc4Cl)c3c2)o1 | > 40 µM | 1.17 µM | solubility kinetic [2]: 73 µM (≈ 26.8 µg/mL); intrinsic clearance (CLint) [3]: 57 µL/min/mg; logD [4]: 2.1; intrinsic clearance (CLint) [5]: 27 uL/min/10^6 cells
65 | Cn1ccc(-c2ccc3ccn(CC(=O)Nc4ccccc4Cl)c3c2)n1 | – | > 10 µM | –
66 | Cc1nnc(-c2ccc3ccn(CC(=O)Nc4ccc(F)cc4)c3c2)o1 | > 40 µM | 3.8 µM | –
67 | Cn1cc(-c2ccc3ccn(CC(=O)Nc4ccccc4Cl)c3c2)c(C(F)(F)F)n1 | > 40 µM | 0.043 µM | solubility kinetic [2]: 2.5 µM (≈ 1.08 µg/mL); intrinsic clearance (CLint) [3]: 488 µL/min/mg; logD [4]: 4.7; intrinsic clearance (CLint) [5]: 92 uL/min/10^6 cells
68 | O=C(Cn1ccc2ccc(-c3nnc(C(F)(F)F)o3)cc21)Nc1ccccc1Cl | – | > 10 µM | –
69 | Cn1cc(-c2ccc3cnn(CC(=O)Nc4ccccc4Cl)c3c2)cn1 | – | > 10 µM | –
70 | COc1cccc(NC(=O)Cn2ccc3ccc(-c4nnc(C)o4)cc32)c1 | > 40 µM | 3.6 µM | –
71 | O=C(Cn1ccc2ccc(-c3cnn(C(F)(F)F)c3)cc21)Nc1ccccc1Cl | – | > 10 µM | –
72 | Cc1nnc(-c2ccc3ccn(CC(=O)Nc4ccccc4)c3c2)o1 | > 40 µM | 1.63 µM | –
73 | COc1cc(NC(=O)Cn2ccc3ccc(-c4cn(C)nc4C)cc32)cc(OC)c1OC | > 40 µM | 0.1 µM | solubility kinetic [2]: 8.6 µM (≈ 3.74 µg/mL); intrinsic clearance (CLint) [3]: 105 µL/min/mg; logD [4]: 3.2; intrinsic clearance (CLint) [5]: 11 uL/min/10^6 cells; intrinsic clearance (CLint) [6]: 207 µL/min/mg
74 | CC(C(=O)Nc1ccccc1Cl)n1ccc2ccc(-c3cnn(C)c3)cc21 (centres undefined) | > 40 µM | – | –
